Beta apoptosis = inhibitors of cytokine-induced beta cell apoptosis, primary screen, luminescence; INS-1E cytokine-induced death, ATP luminescence, 48 h; percent of positive-control rescue, neutral wells zero; protection from apoptosis, % (concentration not given with the values); actives 0.8% (n = 300,000);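 active = Every replicate reaches about 75%, or at least half do and their mean reaches it too, limit read from the data; inconclusive = At least half of replicates reach the limit but their mean does not; inactive = Under half of replicates reach the limit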;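 also: higher means more ATP so stronger rescue from cytokine killing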
Calb FLC = C. albicans growth inhibition with fluconazole, primary screen, CaCi-2 strain, Alamar Blue fluorescence; growth inhibition, % (concentration not given with the values); AID 1979, 2009; C. albicans CaCi-2 (fluconazole-resistant clinical isolate) + fluconazole, 48 h; actives 0.57% (n = 300,000);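 active = growth inhibition above about 58% in most replicates, limit read from the data, passing the limit was not always enough; inconclusive = exactly half the replicates above a set limit; inactive = most replicates below a set limit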;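 also: all wells also contain fluconazole at 8 µg/ml as a sub-toxic cotreatment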
SKKanGAS inh = S. pyogenes SKKanGAS growth inhibitors in kanamycin, primary screen, streptokinase expression inhibitor project, SKKanGAS strain, BacTiter-Glo luminescence; actives 1.3% (n = 300,000); 6 h; inhibition, % at 7.5 µM;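 active = mean replicate score, as percent of positive control median, at least 50; inconclusive = mean below 50 but one replicate at or above 50; inactive = mean and every replicate below 50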;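 also: strain carries kanamycin resistance gene driven by streptokinase promoter and grows in 40 µg/ml kanamycin; loss of luminescence reflects streptokinase promoter inhibition or plain growth inhibition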
Mdm2 MdmX PPI = inhibitors of human Mdm2-MdmX association, primary screen, cell-based, luminescence, split luciferase, SaOS-2, uHTS; SaOS-2 split-luciferase Mdm2/MdmX complementation; Protein Mdm4 (Homo sapiens) + E3 ubiquitin-protein ligase Mdm2 (Homo sapiens), …; inhibition, % at 8 µM; actives 3% (n = 330,000);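 active = inhibition of at least 50% at 8 µM in the primary screen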
Target sequence (O15151 whole entry, looked up): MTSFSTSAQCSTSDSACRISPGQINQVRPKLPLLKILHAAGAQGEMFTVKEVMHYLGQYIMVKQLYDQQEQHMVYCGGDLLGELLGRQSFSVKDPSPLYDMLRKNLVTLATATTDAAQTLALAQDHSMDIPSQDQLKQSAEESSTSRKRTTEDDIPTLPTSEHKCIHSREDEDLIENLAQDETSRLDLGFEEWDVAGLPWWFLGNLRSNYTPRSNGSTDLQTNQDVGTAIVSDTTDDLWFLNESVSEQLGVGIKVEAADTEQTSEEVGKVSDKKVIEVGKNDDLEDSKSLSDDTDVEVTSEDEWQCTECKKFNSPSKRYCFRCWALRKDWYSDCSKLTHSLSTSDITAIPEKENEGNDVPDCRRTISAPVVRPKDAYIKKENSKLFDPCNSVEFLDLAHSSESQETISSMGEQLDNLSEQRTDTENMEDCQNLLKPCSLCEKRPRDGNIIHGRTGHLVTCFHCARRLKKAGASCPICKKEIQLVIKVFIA
Target sequence (Q00987 whole entry, looked up): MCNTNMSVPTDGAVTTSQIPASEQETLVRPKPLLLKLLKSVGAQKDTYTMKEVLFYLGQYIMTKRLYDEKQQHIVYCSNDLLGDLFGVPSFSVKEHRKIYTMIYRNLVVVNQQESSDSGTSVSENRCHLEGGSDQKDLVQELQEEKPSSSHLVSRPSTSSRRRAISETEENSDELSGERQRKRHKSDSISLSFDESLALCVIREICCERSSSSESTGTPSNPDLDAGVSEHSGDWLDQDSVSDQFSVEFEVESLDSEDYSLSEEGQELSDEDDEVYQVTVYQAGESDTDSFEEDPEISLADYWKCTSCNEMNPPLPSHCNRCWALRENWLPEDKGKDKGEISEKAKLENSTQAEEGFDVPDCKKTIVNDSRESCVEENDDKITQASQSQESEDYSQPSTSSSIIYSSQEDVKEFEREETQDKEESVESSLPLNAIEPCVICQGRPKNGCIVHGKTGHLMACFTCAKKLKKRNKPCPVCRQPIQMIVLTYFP
T cruzi inh = inhibitors of intracellular T. cruzi growth, primary screen, luminescence, NIH3T3 host cells | T. cruzi beta-gal in NIH3T3, 90 h | inhibition, % (test concentration not listed) | actives 1.4% (n = 300,000);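 active = mean inhibition across valid replicates above about 55%, limit read from the data; inconclusive = mean below that limit but half or more replicates reach it; inactive = mean below it, under half of replicates reach it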;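 also: signal also drops with host cell toxicity which is not excluded here; higher percent means less beta-gal luminescence so fewer parasites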
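assay system = mouse NIH/3T3 fibroblasts infected with β-gal-expressing T. cruzi Tulahuen C4 | input = 5,000 NIH/3T3 host cells per well | buffer or medium = DMEM plus 2% FBS | timing = 3 h host attachment, then at least 90 h co-culture | measured by = GalScreen luminescence, 60 min | evaluation = luminescence reflecting intracellular parasite burden, expressed as percent inhibition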
CSC inhib = cancer stem cell viability inhibitors, primary screen, luminescence. cancer stem cell-like cells viability. inhibition, % at 7.5 µM. actives 1.1% (n = 300,000); in the data active = inhibition above about 75%; inconclusive = no clear call, values can overlap the other calls; tested in HMLE shEcad cells
Mdm2-MdmX conf = Mdm2-MdmX complex disruptors, retested hits, confirmation, luminescence, single concentration; actives 55% (n = 10,000); Mdm2-MdmX binding, luminescent assay; shares compounds with Mdm2 MdmX PPI; inhibition, % at 8 µM; in the data active = inhibition above about 40%
Full FLuc ctr = full-length luciferase signal inhibition, confirmation, counter-screen for Mdm2/MdmX interaction inhibitor project, cell-based, single concentration, SaOS-2 | shares compounds with Mdm2 MdmX PPI | SaOS-2 full-length luciferase counterscreen, luminescence | inhibition, % at 8 µM | actives 77% (n = 6,200) | AID 504607, 2011;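 active = mean inhibition at 8 µM reaching about 37%, which flags the compound as non-specific, limit read from the data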;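 also: p53-null SaOS-2 cells with luciferase driven by a doxycycline-inducible promoter; compound on cells about two nights before reading with doxycycline added after day one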
Large screens that a line does not name were inactive (follow-up assays come after a bar, where shown). Only some compounds are listed: those with a hit (about 5.7% of all), similar ones and a draw of the others.

O=C(O)c1ccccc1OCCOCCOc1ccccc1C(=O)O	none (no result: Calb FLC, SKKanGAS inh, T cruzi inh)
CCCCN(C(=O)C1=CC=CN2CCS(=O)(=O)N=C12)c1ccccc1	none (no result: Beta apoptosis, Calb FLC, SKKanGAS inh, T cruzi inh, CSC inhib)
COCCn1c(C)cc(C(=O)COC(=O)c2ccccc2Br)c1C	Mdm2 MdmX PPI 79.8 | Mdm2-MdmX conf 92.8 | Full FLuc ctr 73.7
COc1cccc(C2/C(=C(/O)c3ccccc3)C(=O)C(=O)N2Cc2ccco2)c1 (stereo not drawn)	none
COC(=O)c1ccccc1NC(=O)c1nc(S(=O)(=O)Cc2ccccc2)ncc1Cl	Beta apoptosis 99, SKKanGAS inh 58, Mdm2 MdmX PPI 98, CSC inhib 100 | Mdm2-MdmX conf 91 | Full FLuc ctr 67
O=C(Nc1cccc(NC(=O)c2cccs2)c1)c1ccc([N+](=O)[O-])o1	SKKanGAS inh 58.8, Mdm2 MdmX PPI 60.6, T cruzi inh 68.3, CSC inhib inconclusive | Mdm2-MdmX conf 56.5 | Full FLuc ctr 44.1
Fc1ccc(Nc2nc(NCc3ccco3)c3ccccc3n2)cc1	Mdm2 MdmX PPI 77, T cruzi inh 57, CSC inhib 86 | Mdm2-MdmX conf inactive
O=C(/C=C/c1ccc(F)cc1)NC(=S)Nc1ccccc1	none
CCOc1ccc(NC(=O)c2ccc(N3CC4CC(C3)c3cccc(=O)n3C4)c(N)c2)cc1 (stereo not drawn)	none
CCNC(=S)NNC(=O)C(c1ccccc1)c1ccccc1	none
COc1cc(NC(=O)c2sc(C)nc2C)c(OC)cc1NC(=O)c1ccccc1	none
Clc1ccc(CSc2nncn2-c2ccccn2)cc1	none
Cc1cc(-c2ccccc2)n2ncc(-c3ccccc3)c2n1	none (no result: CSC inhib)
O=C(Nc1nc(-c2ccccn2)cs1)c1cccc(-n2cnnn2)c1	Beta apoptosis 76, SKKanGAS inh 53, Mdm2 MdmX PPI 77, T cruzi inh 63 | Mdm2-MdmX conf 69 | Full FLuc ctr inactive
CC(=O)Nc1ccc(S(=O)(=O)/N=C2\C(=O)c3ccccc3C([O-])=C2n2cc[n+](-c3ccccn3)c2)cc1	Mdm2 MdmX PPI 55 | Mdm2-MdmX conf inactive | Full FLuc ctr 52
CCOc1ccc(/C=N/NC(=S)Nc2c(C)cccc2C)cc1	Mdm2 MdmX PPI 52 | Mdm2-MdmX conf inactive
CCC(=O)Nc1nonc1-c1nc2ccccc2n1CCC(C)C	Mdm2 MdmX PPI 50 | Mdm2-MdmX conf 56 | Full FLuc ctr 56
c1ccc(CNc2nc(-c3ccccc3)nc3ccccc23)cc1	none (no result: Beta apoptosis)
CCOc1ccc(CNC(=O)Cn2c(=O)c3cccn3c3ccccc32)cc1	Mdm2 MdmX PPI 55 | Mdm2-MdmX conf inactive
CC(=O)NC(c1cccc([N+](=O)[O-])c1)c1ccc2cccnc2c1O (stereo not drawn)	Beta apoptosis 97, SKKanGAS inh 60, Mdm2 MdmX PPI 77, CSC inhib 102 | Mdm2-MdmX conf 81 | Full FLuc ctr inactive
CC(=O)S[C@@H]1CC2=CC(=O)CC[C@]2(C)[C@H]2CC[C@@]3(C)[C@@H](CC[C@@]34CCC(=O)O4)[C@H]12	Mdm2 MdmX PPI 57 (no result: Calb FLC) | Mdm2-MdmX conf inactive
Clc1ccc(CSc2nncn2-c2ccc3c(c2)OCCO3)cc1	Mdm2 MdmX PPI 51 | Mdm2-MdmX conf 60 | Full FLuc ctr 48
O=C1OC(Nc2ccc3c(c2)OCO3)c2ccccc21 (stereo not drawn)	Mdm2 MdmX PPI 70 | Mdm2-MdmX conf 41 | Full FLuc ctr 55
Cc1ccc(NS(=O)(=O)c2ccc(NC(=O)c3ccccc3C(=O)O)cc2)cc1C	none
CCN1/C(=C/C(C)=C/c2sc3ccccc3[n+]2CC)Sc2ccccc21	Beta apoptosis 110, Calb FLC 103, SKKanGAS inh 100, Mdm2 MdmX PPI 97, CSC inhib 144 | Mdm2-MdmX conf 100 | Full FLuc ctr inactive
CCOc1ccc(C(=O)NNC(=O)CCNC(=O)c2ccco2)cc1OC	none
Cc1ccc(Nc2nc(-c3cccnc3)nc3ccccc23)cc1	Mdm2 MdmX PPI 63.5 (no result: Beta apoptosis) | Mdm2-MdmX conf 57.1 | Full FLuc ctr 57.2
CCn1cc(C(=O)NCCCN2CC(C)CC(C)C2)c(=O)c2cc(S(=O)(=O)N(C)C3CCCCC3)ccc21 (stereo not drawn)	Mdm2 MdmX PPI 51.7 | Mdm2-MdmX conf inactive | Full FLuc ctr 60.1
CCN(CC)S(=O)(=O)c1cccc2cccnc12	none
COc1ccc(N2C(=O)C(=O)/C(=C(/O)c3ccc(C)cc3)C2c2cccnc2)cc1 (stereo not drawn)	none
CCc1cccc(NC(=O)c2cc(S(=O)(=O)N(C)C)ccc2N2CCCC2)c1	Mdm2 MdmX PPI 51.5 | Mdm2-MdmX conf 49.7 | Full FLuc ctr 51.0
COc1ccc(-c2nc(NC(=O)c3ccc(OCC(=O)Nc4ccc(F)cc4)c(OC)c3)sc2C)cc1	Mdm2 MdmX PPI 60.8 | Mdm2-MdmX conf 45.6 | Full FLuc ctr 58.1
CCN(Cc1ccccc1)S(=O)(=O)c1ccc(S(=O)(=O)N(Cc2ccccn2)Cc2ccco2)cc1	none
CCc1nnc(NC(=O)CSc2nnc(-c3ccccc3O)n2-c2ccc(C)cc2C)s1	Mdm2 MdmX PPI 63 | Mdm2-MdmX conf 53 | Full FLuc ctr 61
N#C/C(=C\c1ccc(OCc2ccc(C(=O)O)cc2)cc1)C(=O)N1CCOCC1	Mdm2 MdmX PPI 55 | Mdm2-MdmX conf 44 | Full FLuc ctr inactive
S=C(Nc1ccccc1Cl)N(CCCN1CCOCC1)Cc1ccccn1	none
CCc1ccccc1NC(=O)CN(C)C(=O)c1cccc(S(=O)(=O)N2CCCCCC2)c1	none (no result: Calb FLC, SKKanGAS inh, T cruzi inh)
CCNC(=S)NNC(=O)c1ccc(OC)cc1	none
CC(=O)Oc1ccc(N2C(=O)c3cccc4c([N+](=O)[O-])ccc(c34)C2=O)cc1	Mdm2 MdmX PPI 70 (no result: Beta apoptosis) | Mdm2-MdmX conf inactive
O=C(COc1ccc(/C=N/NC(=O)c2cc3ccccc3o2)cc1Br)Nc1ccccc1	Mdm2 MdmX PPI 95, T cruzi inh 70, CSC inhib 99 | Mdm2-MdmX conf inactive
